The target in test [1] is T1, Polyunsaturated fatty acid 5-lipoxygenase (Rattus norvegicus, UniProt P12527).
T1 sequence (P12527 whole entry): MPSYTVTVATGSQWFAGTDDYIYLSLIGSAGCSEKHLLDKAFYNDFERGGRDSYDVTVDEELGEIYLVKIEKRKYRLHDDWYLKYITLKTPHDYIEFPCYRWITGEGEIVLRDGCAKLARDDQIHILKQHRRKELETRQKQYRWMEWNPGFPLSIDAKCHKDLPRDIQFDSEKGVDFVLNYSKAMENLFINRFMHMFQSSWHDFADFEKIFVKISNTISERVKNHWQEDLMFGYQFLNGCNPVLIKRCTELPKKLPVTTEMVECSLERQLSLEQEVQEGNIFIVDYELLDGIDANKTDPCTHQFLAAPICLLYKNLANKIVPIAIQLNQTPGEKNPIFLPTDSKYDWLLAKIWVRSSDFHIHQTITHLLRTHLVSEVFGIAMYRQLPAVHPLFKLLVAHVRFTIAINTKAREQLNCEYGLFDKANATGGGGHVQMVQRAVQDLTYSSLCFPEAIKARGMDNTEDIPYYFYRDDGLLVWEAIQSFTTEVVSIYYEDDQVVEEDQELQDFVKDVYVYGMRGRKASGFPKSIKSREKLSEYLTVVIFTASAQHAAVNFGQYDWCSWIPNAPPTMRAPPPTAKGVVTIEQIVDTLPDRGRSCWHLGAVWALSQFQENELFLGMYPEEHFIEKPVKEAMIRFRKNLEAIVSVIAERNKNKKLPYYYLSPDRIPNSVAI
The test can be described thus: Ability to inhibit 5-lipoxygenase by using a crude preparation of the cytosolic enzyme from the rat basophilic leukemia (RBL-1) cell line. The test is classed as cell-based. The essentials:
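Crude cytosolic enzyme (supernatant) from RBL-1 cells, amount giving net 3300–3800 dpm 5-HETE (9–20 μg cell protein/assay). Enzyme is preincubated 5 min at 37 °C, pH 7.0, with compound (in 5% DMSO/Tris pH 8.5) in phosphate buffer with EDTA, gelatin, glutathione, CaCl2 and 0.012 mM indomethacin. Reaction is started with 0.042 mM final [14C]arachidonic acid and stopped by freezing after 2 min.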

Test [2] has as its system Mus musculus. As to the kind of experiment: Percentage inhibition of the mouse arachidonic acid induced ear edema assay (AA) at a dose of 100 ug/ear. The test is classed as functional. The essentials:
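Groups of 10 male CF1 mice (18–20 g). Compound in acetone is applied topically to both ears just before 1 mg arachidonic acid in acetone is applied to one ear; the other ear serves as control. Mice are killed 60 min later and 6-mm ear punches weighed; swelling is the weight difference. %Inhibition = [(C−T)/C]×100, with Student's t test.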

The source of these data is ChEMBL document CHEMBL1124955, “2-substituted-1-naphthols as potent 5-lipoxygenase inhibitors with topical antiinflammatory activity” (J Med Chem, 1990).

Structures are written as SMILES.

Take `COc1cccc(Cc2ccc3ccccc3c2O)c1`: in test [1], the IC50 amounted to 110 nM. For the same molecule, in test [2], the Inhibition is reported as 72%.
In the case of `Oc1c(Cc2cccc(Cl)c2)ccc2ccccc12`, the IC50 in test [1] was determined as 52 nM. The Inhibition in test [2] is on record as 67%.
For `Oc1c(Cc2ccccc2)cc(Br)c2ccccc12` the same measures were 77 nM and 33%.
For `O=C(O)c1cc(Cc2ccccc2)c(O)c2ccccc12` the same measures were 5800 nM and 3%.
For the molecule `Oc1c(Cc2ccncc2)ccc2ccccc12`, the IC50 in test [1] was 140 nM. Besides, in test [2], the Inhibition is given as 62%.
The corresponding values for `NS(=O)(=O)c1cc(Cc2ccccc2)c(O)c2ccccc12` are 9400 nM and 3%.
For `COc1cc(Cc2ccccc2)c(O)c2ccccc12` the same measures were 31 nM and 69%.
For `Oc1c(Cc2ccc3c(c2)OCO3)ccc2ccccc12` the same measures were 40 nM and 78%.
On to `Cc1cc(C)c2ccc(Cc3ccccc3)c(O)c2c1`, for which the IC50 in test [1] was 62 nM. Moreover, the Inhibition in test [2] is reported as 44%.
In test [1], `COc1ccc2c(O)c(Cc3ccccc3)ccc2c1` showed an IC50 of 1900 nM. In test [2], this molecule returned an Inhibition of 76%.
For `COc1cc2ccc(Cc3ccccc3)c(O)c2cc1OC` the same measures were 1700 nM and 33%.
For `COc1cccc2c(O)c(Cc3ccccc3)ccc12` the same measures were 100 nM and 69%.
For `Oc1c(Cc2ccc(Cl)cc2)ccc2ccccc12` the same measures were 39 nM and 66%.
On to `Cc1ccc(Cc2ccc3ccccc3c2O)cc1`, for which half-maximal inhibition in test [1] (IC50) required 24 nM. Besides, the Inhibition in test [2] amounted to 79%.
For `Cn1cccc1Cc1ccc2ccccc2c1O` the same measures were 140 nM and 72%.
For `O=[N+]([O-])c1cc(Cc2ccccc2)c(O)c2ccccc12` the same measures were 48000 nM and 28%.
For `CCOc1ccccc1Cc1ccc2ccccc2c1O` the same measures were 570 nM and 51%.
Molecule `Oc1c(Cc2ccccc2)cc(-c2ccccc2)c2ccccc12` returned an IC50 in test [1] of 56 nM. The molecule further gave an Inhibition in test [2] of 26%.
The molecule `Oc1c(Cc2cccs2)ccc2ccccc12` registered an IC50 in test [1] of 60 nM. In test [2], this molecule yielded an Inhibition of 84%.
On to `Oc1c(Cc2ccccn2)ccc2ccccc12`, for which the IC50 in test [1] worked out at 390 nM. This molecule also had an Inhibition in test [2] of 56%.
Regarding `Oc1c(CCc2ccccc2)ccc2ccccc12`, in test [1], half-maximal inhibition (IC50) required 140 nM. The molecule further showed an Inhibition in test [2] of 69%.
For `CN(C)c1ccc(Cc2ccc3ccccc3c2O)cc1` the same measures were 140 nM and 67%.
For `Cc1ccc(C)c2c(O)c(Cc3ccccc3)ccc12` the same measures were 120 nM and 52%.
`Oc1c(Cc2ccco2)ccc2ccccc12` displayed an IC50 in test [1] of 37 nM. The molecule also displayed an Inhibition in test [2] of 84%.
The corresponding values for `Oc1c(Cc2cccnc2)ccc2ccccc12` are 230 nM and 46%.
On to `Oc1c(Cc2ccc(Br)cc2)ccc2ccccc12`, for which the IC50 in test [1] turned out to be 68 nM. In test [2], this molecule showed an Inhibition of 50%.
The corresponding values for `Oc1c(Cc2cccc(Br)c2)ccc2ccccc12` are 88 nM and 55%.
For `CS(=O)(=O)c1cc(Cc2ccccc2)c(O)c2ccccc12` the same measures were 40000 nM and 15%.
`CSc1ccc(Cc2ccc3ccccc3c2O)cc1` gave an IC50 in test [1] of 48 nM. This molecule had an Inhibition in test [2] of 76%.
The corresponding values for `O=C(c1ccccc1)c1cc(Cc2ccccc2)c(O)c2ccccc12` are 54 nM and 41%.
For `Cc1ccccc1Cc1ccc2ccccc2c1O` the same measures were 120 nM and 66%.
The corresponding values for `COc1ccc(Cc2ccc3ccccc3c2O)cc1OC` are 51 nM and 60%.
`CC(=O)c1cc(Cc2ccccc2)c(O)c2ccccc12`: 510 nM corresponded to half-maximal inhibition in test [1] (IC50). The Inhibition in test [2] turned out to be 16%.
For the molecule `COc1ccc(Cc2ccc3ccccc3c2O)cc1`, the midpoint of inhibition in test [1], the IC50, lay at 75 nM. The Inhibition in test [2] came out at 85%.
For `O=[N+]([O-])c1ccc(Cc2ccc3ccccc3c2O)cc1` the same measures were 48 nM and 58%.
The corresponding values for `Oc1c(Cc2ccc(Cl)c(Cl)c2)ccc2ccccc12` are 180 nM and 58%.
The corresponding values for `Oc1c(Cc2ccc3ccccc3c2)ccc2ccccc12` are 58 nM and 52%.
With `Cn1ccnc1Cc1ccc2ccccc2c1O`, 3500 nM corresponded to half-maximal inhibition in test [1] (IC50). Besides, the Inhibition in test [2] amounted to 9%.
For `COc1ccc2ccc(Cc3ccccc3)c(O)c2c1` the same measures were 3500 nM and 52%.
`CCOc1ccc(Cc2ccc3ccccc3c2O)cc1` returned an IC50 in test [1] of 62 nM. The same molecule returned an Inhibition in test [2] of 68%.
The corresponding values for `Oc1c(Cc2ccc(F)cc2)ccc2ccccc12` are 130 nM and 76%.
`Oc1c(Cc2cccc(C(F)(F)F)c2)ccc2ccccc12` showed an IC50 in test [1] of 270 nM. Further, the Inhibition in test [2] was 67%.
The corresponding values for `CCOC(=O)c1cc(Cc2ccccc2)c(O)c2ccccc12` are 160 nM and 16%.
The corresponding values for `Oc1c(Cc2ccc(OCc3ccccc3)cc2)ccc2ccccc12` are 72 nM and 12%.
For `Cc1cc(Cc2ccccc2)c(O)c2ccccc12` the same measures were 20 nM and 62%.
`Oc1c(Cc2cccc(Oc3ccccc3)c2)ccc2ccccc12` showed an IC50 in test [1] of 83 nM. Besides, the Inhibition in test [2] turned out to be 60%.
For `CS(=O)(=O)c1ccc(Cc2ccc3ccccc3c2O)cc1` the same measures were 240 nM and 0%.
For `OC(c1ccccc1)c1ccc2ccccc2c1` (stereo unspecified) the same measures were 40000 nM and 16%.
